ABCB6 inh 2: ABCB6 transporter inhibitors, primary screen, K562-ABCB6 cells, flow cytometry, MLPCN library | ATP-binding cassette sub-family B member 6 (Homo sapiens), Q9NP58 | K562-ABCB6 porphyrin accumulation, 1 h; active compounds read low | fluorescence ratio to DMSO, % at 10 µM | hit rate 0.19% among 360,000;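 active = fluorescence ratio to DMSO below 75%, the collection mean minus 3 SD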;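 also: signal is porphyrin accumulated inside mitochondria; 100% equals median channel fluorescence of DMSO control wells; lower ratio means ABCB6 inhibition with less porphyrin fluorescence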
Target sequence (Q9NP58 whole entry, looked up): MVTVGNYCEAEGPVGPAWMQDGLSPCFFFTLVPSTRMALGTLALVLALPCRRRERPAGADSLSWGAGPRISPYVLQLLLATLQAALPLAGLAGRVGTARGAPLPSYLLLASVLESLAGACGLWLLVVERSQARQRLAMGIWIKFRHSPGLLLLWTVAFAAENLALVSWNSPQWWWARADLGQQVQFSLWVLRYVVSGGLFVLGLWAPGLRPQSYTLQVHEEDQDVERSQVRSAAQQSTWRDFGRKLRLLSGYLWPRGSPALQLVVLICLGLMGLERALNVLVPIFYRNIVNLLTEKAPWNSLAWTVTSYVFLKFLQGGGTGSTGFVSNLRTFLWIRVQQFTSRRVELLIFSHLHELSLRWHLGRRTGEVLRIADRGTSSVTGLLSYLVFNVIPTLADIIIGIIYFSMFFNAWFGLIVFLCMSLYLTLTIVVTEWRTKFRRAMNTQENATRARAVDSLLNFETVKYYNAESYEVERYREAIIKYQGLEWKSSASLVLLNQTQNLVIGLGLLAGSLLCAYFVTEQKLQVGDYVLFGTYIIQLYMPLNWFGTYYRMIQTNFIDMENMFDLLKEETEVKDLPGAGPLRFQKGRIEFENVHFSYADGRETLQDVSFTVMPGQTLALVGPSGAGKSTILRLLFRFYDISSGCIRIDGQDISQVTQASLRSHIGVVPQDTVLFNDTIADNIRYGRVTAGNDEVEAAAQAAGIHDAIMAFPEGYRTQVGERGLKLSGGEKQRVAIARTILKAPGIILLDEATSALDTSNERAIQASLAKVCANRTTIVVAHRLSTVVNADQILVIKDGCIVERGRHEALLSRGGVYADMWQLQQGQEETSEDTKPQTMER
STAT3 act: IL-6 driven STAT3 reporter potentiators, primary screen, U3A cells, luciferase, luminescence, MLSCN library. hit rate 0.91% among 190,000. AID 871, 2007. activation (% of control), % at 5.6 µM. IL-6 STAT3-luciferase reporter; 100% = signal with IL-6 EC80 alone;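 active = activation above the screen-wide mean of compound activation plus 3 SD, cut at about 130% in these data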;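 also: 0% = background luminescence of wells with medium and substrate only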
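System – human U3A cells carrying STAT3-luciferase construct · Probe or stimulus – Interleukin-6, 33 ng/mL · Schedule – compound 1 h, then IL-6 6 h at 37 °C · Signal – luminescence from STAT3-driven luciferase reporter · Evaluation – percent of IL-6-only median luminescence · Benchmarks – IL-6-only high control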
AHR activator: AHR activators, primary screen, cell-based, luminescence, luciferase reporter, human; AHR-responsive luciferase reporter cells; hit rate 2.5% among 320,000; activation, % at 5 µM; Aryl hydrocarbon receptor (Homo sapiens), P35869; in the data active = activation above about 47%;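 also: 0% = vehicle wells and 100% = reference agonist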
FXN GAA850 act: FXN promoter activators, primary screen, cell-based, luciferase luminescence, HEK293 lucGAA850 | HEK293 lucGAA850 FXN promoter luciferase reporter, 24 h; percent of 10 µM SAHA response | activation, % at 6 µM | hit rate 0.56% among 360,000;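 active = activation above the average of all compounds screened plus 3 SD, cutoff fixed separately per campaign, cut at about 7.5% in these data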;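 also: 0% = DMSO wells and 100% = 10 µM SAHA wells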
Starred values were filed as active, the others as inactive; . = not tested or not shown. Only some compounds are listed: those with a hit (about 3.3% of all), similar ones and a draw of the others.

SMILES	ABCB6 inh 2	STAT3 act	AHR activator	FXN GAA850 act
COc1ccccc1C(=O)NCC[N+](C)(C)C	104.0	.	.	.
Cc1cc(C)n2nc(-c3ccccc3)cc2n1	101.0	119.2	23.7	4.5
COCCNC(=S)NNc1ccccc1[N+](=O)[O-]	97.0	135.6*	12.6	3.4
COc1ccc(/C=C/c2nnc(NC(=O)CC(C)C)s2)cc1	100.0	.	22.5	1.9
COc1ccccc1N1CCN(Cc2c[nH]c3ccccc23)CC1	98.0	.	8.4	-0.9
Cc1[nH]c2ccccc2c(=O)c1C(=O)/C=C/c1ccccc1	100.0	.	-1.8	-12.9
CCCN1C(=O)/C(=C/c2cc(C)n(C)c2C)SC1=Nc1ccc(OCC)cc1	113.0	98.8	-0.1	4.3
O=C(NC(=S)Nc1ccc2c(c1)OCCO2)c1ccccc1F	98.0	97.5	58.3*	3.6
CCCCN1C2=C(C(=O)CCC2)C(c2ccc(Cl)c(Cl)c2)C2=C1c1ccccc1C2=O (stereo not given)	101.0	102.8	8.7	0.2
S=C(Nc1ccc(N2CCOCC2)cc1)Nc1ccc2snnc2c1	99.0	105.7	54.7*	-5.0
COc1cccc2c1oc1c(SCc3nc4ccccc4[nH]3)nc(C)nc12	100.0	.	58.6*	3.9
Cc1nnc2n(c1=O)N=C(c1ccc(Cl)cc1)CS2	95.0	114.1	79.0*	5.5
O=C(N/N=C\c1ccc(Cl)s1)c1ccc(Cn2cccn2)o1	102.0	104.6	73.0*	2.0
COc1ccc(OC)c(CNC(=O)COc2cc(=O)n(C)c3ccccc23)c1	95.0	99.2	57.0*	2.4
O=C(NCc1cccc(C(F)(F)F)c1)c1[nH]c(C(F)(F)F)nc1-c1ccccc1	94.0	.	.	.
CC1CN(c2oc(-c3cccs3)nc2C#N)CC(C)O1 (stereo not given)	91.0	98.1	66.8*	-1.2
Cn1/c(=N/NC(=O)c2ccccc2F)sc2ccccc21	102.0	101.7	69.9*	5.5
CCN(CC)CCNC(=O)c1cc2c(s1)-c1ccccc1SC2	88.0	.	4.2	1.1
O=C(CN1C(=O)NC2(CCc3ccccc32)C1=O)NCCc1ccccc1 (stereo not given)	100.0	.	0.1	-3.2
COc1ccc(/C=N/Nc2nnc(-c3ncc[nH]3)c3ccccc23)cc1	98.0	74.4	61.5*	0.3
CC(=O)c1c(C)[nH]c(C(=O)Nc2cccc(C)n2)c1C	101.0	.	5.2	-1.1
CCOc1ccccc1Nc1nc(-c2sc(NC(=O)c3cccc(Cl)c3)nc2C)cs1	99.0	105.3	64.5*	0.1
CCCC(=O)Nc1nc2c(s1)COc1ccccc1-2	104.0	.	23.8	-0.4
CC(=O)NC(CC(=O)O)c1ccc([N+](=O)[O-])cc1 (stereo not given)	102.0	.	-0.7	3.0
COc1cc(/C=N/NC(=O)c2ccc(-c3ccccc3)cc2)cc(OC)c1OC	91.0	134.4*	11.4	-3.5
SMILES	ABCB6 inh 2	STAT3 act	AHR activator	FXN GAA850 act
O=C(Nc1cccc2ncccc12)c1ccc(Cl)cc1	103.0	.	65.4*	1.5
Oc1[nH]c2ccccc2c1C1=NCCCC1	93.0	79.1	33.9	1.1
FC(F)(F)c1cc(-c2cccs2)nc(-n2cc(Br)cn2)n1	156.0	91.4	49.9*	1.1
O=C(COc1ccccc1)Nc1c2c(nn1-c1ccccc1)CS(=O)C2 (stereo not given)	98.0	.	56.5*	-0.2
CN(C)S(=O)(=O)c1ccc(SCC(=O)N2CC(=O)Nc3ccccc32)nc1	99.0	.	12.9	1.2
Cc1ccc2nc(SCn3nnc4ccccc4c3=O)[nH]c2c1	99.0	124.1	74.8*	7.1
COc1ccccc1NS(=O)(=O)c1cccc(C(=O)N/N=C/c2c(C)nn(-c3ccccc3)c2N2CCCC2)c1	74.0*	101.8	6.3	1.6
O=C1C(SCCO)=C(SCCO)C(=O)c2ccccc21	152.0	.	57.7*	-14.7
N#Cc1ccccc1NC(=O)CNc1ccccc1N1CCCCC1	97.0	135.3*	11.7	-0.3
C=CCOc1ccc(/C=N/Nc2ccccn2)cc1OC	105.0	88.3	54.9*	7.2
COc1ccccc1Nc1nc(-c2cccc([N+](=O)[O-])c2)cs1	96.0	.	78.6*	3.4
Cc1ccc(S(=O)(=O)N(C)C)cc1NC(=O)C(C)N(C)Cc1sccc1C (stereo not given)	95.0	.	0.6	-3.3
CCOC(=O)N1CCN(CC(=O)Nc2c(C(=O)OC)[nH]c3cc(C)ccc23)CC1	100.0	115.5	64.1*	-0.3
COc1ccc(OC)c(Nc2nc(-c3sc(C)nc3C)cs2)c1	93.0	91.7	33.8	3.2
Cc1ccc(C(=O)Nc2cccc(C(F)(F)F)c2)cc1Nc1cncnc1	97.0	.	40.5	-0.8
COc1ccc(-c2cc(C#N)nc(N3CCN(C)CC3)n2)cc1	97.0	105.5	73.5*	0.6
Cc1ccc(S(=O)(=O)Nc2ccccc2C(N)=O)cc1	97.0	134.4*	3.4	1.3
Cn1cc(CN2CCc3c([nH]c4ccccc34)C2C(C)(C)C)cn1 (stereo not given)	103.0	132.6	21.3	3.7
COc1ccc(-c2[nH]c(-c3cccc(OC)c3)nc2SCC(=O)NC2CCCC2)cc1	89.0	107.3	64.6*	-1.0
Cc1ccc(C(=O)CC2(O)C(=O)N(CCc3ccccc3)c3ccc(Br)cc32)o1 (stereo not given)	99.0	102.5	21.9	-3.2
COc1ccc(/C=N/NC(=O)c2ccccc2OC)cc1COc1ccc(C)cc1	94.0	.	47.4*	2.8
CCN1C(=O)[C@H]2[C@@H](c3ccc(C)cc3)N3C(=O)N(c4cccc(Br)c4)C(=O)[C@@]3(Cc3ccccc3)[C@H]2C1=O	99.0	.	3.2	-5.2
COC(=O)Cn1c(=NC(=O)C2CC2)sc2c(C)cc(C)cc21	93.0	99.0	6.1	-1.0
CC(C)NC(=O)N(C)C[C@@H]1OCc2ccccc2-c2c(n(C)c3ccccc23)C(=O)N([C@@H](C)CO)C[C@@H]1C	103.0	.	.	4.6
CCOc1ccc(C(=O)NCC(=O)Nc2ccc3c(c2)OCO3)cc1OCC	103.0	.	.	1.3
SMILES	ABCB6 inh 2	STAT3 act	AHR activator	FXN GAA850 act
O=C(NC1CCCC1)C1c2ccccc2OCC(=O)N1Cc1cccnc1 (stereo not given)	104.0	.	.	.
c1ccc(OC2CCCCC2N2CCOCC2)cc1 (stereo not given)	101.0	.	.	1.4
CCOC(=O)C1=C(C)NC(C)=C(C(=O)OCC)C1C(=O)OCC(=O)NC1(C#N)CCCCC1	95.0	.	10.3	-3.7
CC1(C)OC(=O)C(=CNNc2c(Cl)cc(Cl)cc2Cl)C(=O)O1	100.0	.	8.2	-0.6
CC(=O)c1cccc(NC(=O)C2CCN(C(=O)c3cccs3)CC2)c1	97.0	.	3.2	1.1
Cc1ccc(-c2nc3cc(N)ccc3o2)c(C)c1	101.0	67.9	18.1	-0.3
CCOc1ccc(NC(=O)c2ccccc2NC(=O)CN2CCCCCC2)cc1	98.0	.	.	1.7
CC(C)CC1c2[nH]c3ccccc3c2CCN1C(=O)C1CCOCC1 (stereo not given)	101.0	119.2	15.1	2.7
Cc1ccc(Nc2c(-c3ccc(C)o3)nc3cnccn23)cc1	95.0	99.3	18.0	4.1
